# From ChEMBL document CHEMBL4732018, “Design, synthesis, and biological evaluation of pyrazole-linked aloe emodin derivatives as potential anticancer agents” (RSC Med Chem, 2021)
# The source made the active and inactive calls. The calls are words filed in the database; no cut-off is given here.
# What was measured:
# [1] = test system: MDA-MB-231; test: Anticancer activity against human MDA-MB-231 cells assessed as cell growth inhibition measured after 48 hrs by MTT assay; assay type: functional, cell-based; conditions: MDA-MB-231, 48 h
# Summary of the method: (§1)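 MTT test on ATCC lines grown in RPMI with 10% FBS and antibiotic/antimycotic at 37 °C in 5% CO₂. Cells were seeded at 4 x 10^3/well and treated for 48 h at 2.5, 5, 10 and 20 µM, from DMSO stocks diluted in medium. MTT (10 mg/mL stock) was then added for 3 h and absorbance read at 540 nm. IC50 derived; three independent experiments.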
# [2] = test system: HepG2; test: Anticancer activity against human HepG2 cells assessed as cell growth inhibition measured after 48 hrs by MTT assay; assay type: functional, cell-based; conditions: HepG2, 48 h; summary of the method: as §1
# [3] = test system: MCF7; test: Anticancer activity against human MCF-7 cells assessed as cell growth inhibition measured after 48 hrs by MTT assay; assay type: functional, cell-based; conditions: MCF7, 48 h; summary of the method: as §1
# [4] = test system: HEK293; test: Cytotoxicity against human HEK293 cells assessed as cell growth inhibition measured after 48 hrs by MTT assay; assay type: cell-based; conditions: HEK293, 48 h; summary of the method: as §1
# [5] = test system: B16-F10; test: Anticancer activity against mouse B16-F10 cells assessed as cell growth inhibition measured after 48 hrs by MTT assay; assay type: functional, cell-based; conditions: B16-F10, 48 h; summary of the method: as §1
# [6] = test system: MDA-MB-231; test: Induction of apoptosis in human MDA-MB-231 cells assessed as increase in caspase 8 activity at 5 to 20 uM pretreated for 48 hrs followed by IETD-pNA substrate addition for 2 hrs by colorimetric analysis; assay type: functional, cell-based; conditions: dose 5-20 µM, time 50.0 hrs
# [7] = test system: MDA-MB-231; test: Induction of cell cycle arrest in human MDA-MB-231 cells assessed as accumulation at G2/M phase at 5 uM measured after 24 hrs by PI staining based flow cytometry (reference value: 4.31 %); assay type: functional
# [8] = test system: MDA-MB-231; test: Induction of cell cycle arrest in human MDA-MB-231 cells assessed as accumulation at sub G0 phase at 10 uM measured after 24 hrs by PI staining based flow cytometry (reference value: 1.33 %); assay type: functional
# [9] = test system: MDA-MB-231; test: Induction of cell cycle arrest in human MDA-MB-231 cells assessed as accumulation at G1/S phase at 20 uM measured after 24 hrs by PI staining based flow cytometry (reference value: 19.33 %); assay type: functional
# [10] = test system: MDA-MB-231; test: Induction of apoptosis in human MDA-MB-231 cells assessed as early apoptotic cells at 10 uM measured after 24 hrs by Annexin V-FITC/PI staining based flow cytometric analysis (reference value: 6.73 %); assay type: functional
# [11] = test system: MDA-MB-231; test: Induction of cell cycle arrest in human MDA-MB-231 cells assessed as accumulation at G0/G1 phase at 20 uM measured after 24 hrs by PI staining based flow cytometry (reference value: 76.36 %); assay type: functional
# [12] = test system: MDA-MB-231; test: Induction of cell cycle arrest in human MDA-MB-231 cells assessed as accumulation at G2/M phase at 10 uM measured after 24 hrs by PI staining based flow cytometry (reference value: 4.31 %); assay type: functional
# [13] = test system: MDA-MB-231; test: Induction of apoptosis in human MDA-MB-231 cells assessed as early apoptotic cells at 5 uM measured after 24 hrs by Annexin V-FITC/PI staining based flow cytometric analysis (reference value: 6.73 %); assay type: functional
# [14] = test system: MDA-MB-231; test: Induction of apoptosis in human MDA-MB-231 cells assessed as increase in caspase 6 activity at 5 to 20 uM pretreated for 48 hrs followed by VEID-pNA substrate addition for 2 hrs by colorimetric analysis; assay type: functional, cell-based; conditions: dose 5-20 µM, time 50.0 hrs
# Summary of the method: (§2)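 Colorimetric caspase kit. MDA-MB-231 cells were cultured 24 h, then treated at 0, 5, 10 and 20 µM for 48 h. Lysates were mixed with reaction buffer containing 10 mM DTT. pNA substrate was added at 4 mM final (VDVAD for caspase-2, DEVD for caspase-3, VEID for caspase-6) and incubated 2 h at 37 °C. Absorbance read at 405 nm; triplicate, mean ± SD.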
# [15] = test system: MDA-MB-231; test: Induction of membrane disintegrity in human MDA-MB-231 cells assessed as increase in LDH release at 2.5 to 20 uM incubated for 48 hrs by LDH leakage assay; assay type: functional, cell-based; conditions: dose 2.5-20 µM
# Summary of the method: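 Extracellular LDH kit assay. Cells were seeded at 4 x 10^3/well and treated 48 h at various concentrations. 20 µL of culture supernatant was assayed with absorbance at 450 nm. Results are expressed as % LDH leakage relative to untreated control cells; triplicate, mean ± SD.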
# [16] = test system: MDA-MB-231; test: Induction of cell cycle arrest in human MDA-MB-231 cells assessed as accumulation at G1/S phase at 5 uM measured after 24 hrs by PI staining based flow cytometry (reference value: 19.33 %); assay type: functional
# [17] = test system: MDA-MB-231; test: Induction of apoptosis in human MDA-MB-231 cells assessed as early apoptotic cells at 20 uM measured after 24 hrs by Annexin V-FITC/PI staining based flow cytometric analysis (reference value: 6.73 %); assay type: functional
# [18] = test system: MDA-MB-231; test: Induction of apoptosis in human MDA-MB-231 cells assessed as late apoptotic cells at 20 uM measured after 24 hrs by Annexin V-FITC/PI staining based flow cytometric analysis; assay type: functional
# [19] = test system: MDA-MB-231; test: Induction of cell cycle arrest in human MDA-MB-231 cells assessed as accumulation at sub G0 phase at 20 uM measured after 24 hrs by PI staining based flow cytometry (reference value: 1.33 %); assay type: functional
# [20] = test system: MDA-MB-231; test: Induction of cell cycle arrest in human MDA-MB-231 cells assessed as accumulation at G0/G1 phase at 5 uM measured after 24 hrs by PI staining based flow cytometry (reference value: 76.36 %); assay type: functional
# [21] = test system: MDA-MB-231; test: Induction of cell cycle arrest in human MDA-MB-231 cells assessed as accumulation at G1/S phase at 10 uM measured after 24 hrs by PI staining based flow cytometry (reference value: 19.33 %); assay type: functional
# [22] = test system: MDA-MB-231; test: Induction of cell cycle arrest in human MDA-MB-231 cells assessed as accumulation at G2/M phase at 20 uM measured after 24 hrs by PI staining based flow cytometry (reference value: 4.31 %); assay type: functional
# [23] = test system: MDA-MB-231; test: Induction of apoptosis in human MDA-MB-231 cells assessed as increase in caspase 3 activity at 5 to 20 uM pretreated for 48 hrs followed by DEVD-pNA substrate addition for 2 hrs by colorimetric analysis; assay type: functional, cell-based; conditions: dose 5-20 µM, time 50.0 hrs; summary of the method: as §2
# [24] = test system: MDA-MB-231; test: Induction of apoptosis in human MDA-MB-231 cells assessed as increase in caspase 9 activity at 5 to 20 uM pretreated for 48 hrs followed by LEHD-pNA substrate addition for 2 hrs by colorimetric analysis; assay type: functional, cell-based; conditions: dose 5-20 µM, time 50.0 hrs
# [25] = test system: MDA-MB-231; test: Induction of apoptosis in human MDA-MB-231 cells assessed as late apoptotic cells at 5 uM measured after 24 hrs by Annexin V-FITC/PI staining based flow cytometric analysis; assay type: functional
# [26] = test system: MDA-MB-231; test: Induction of cell cycle arrest in human MDA-MB-231 cells assessed as accumulation at sub G0 phase at 5 uM measured after 24 hrs by PI staining based flow cytometry (reference value: 1.33 %); assay type: functional
# [27] = test system: MDA-MB-231; test: Induction of apoptosis in human MDA-MB-231 cells assessed as increase in caspase 2 activity at 5 to 20 uM pretreated for 48 hrs followed by VDVAD-pNA substrate addition for 2 hrs by colorimetric analysis; assay type: functional, cell-based; conditions: dose 5-20 µM, time 50.0 hrs; summary of the method: as §2
# [28] = test system: MDA-MB-231; test: Induction of cell cycle arrest in human MDA-MB-231 cells assessed as accumulation at G0/G1 phase at 10 uM measured after 24 hrs by PI staining based flow cytometry (reference value: 76.36 %); assay type: functional
# [29] = test system: MDA-MB-231; test: Induction of apoptosis in human MDA-MB-231 cells assessed as late apoptotic cells at 10 uM measured after 24 hrs by Annexin V-FITC/PI staining based flow cytometric analysis; assay type: functional
structure (smiles),measurement,setting,value
CCOC(=O)c1c(-c2cc(O)c3c(c2)C(=O)c2cccc(O)c2C3=O)nn(-c2ccc(C#N)cc2)c1C(=O)OCC,IC50,[1],1150 nM
same,IC50,[2],1340 nM
same,IC50,[3],4620 nM
same,IC50,[4],1970 nM
same,IC50,[5],3460 nM
CCOC(=O)c1c(-c2cc(O)c3c(c2)C(=O)c2cccc(O)c2C3=O)nn(-c2ccccc2)c1C(=O)OCC,IC50,[1],21700 nM
same,IC50,[2],12400 nM
same,IC50,[3],3180 nM
same,IC50,[4],4560 nM
same,IC50,[5],2220 nM
COC(=O)c1c(-c2cc(O)c3c(c2)C(=O)c2cccc(O)c2C3=O)nn(-c2ccccc2C)c1C(=O)OC,IC50,[1],1490 nM
same,IC50,[2],3460 nM
same,IC50,[3],4660 nM
same,IC50,[4],5010 nM
same,IC50,[5],3340 nM
CCOC(=O)c1c(-c2cc(O)c3c(c2)C(=O)c2cccc(O)c2C3=O)nn(-c2cccc(C)c2)c1C(=O)OCC,IC50,[1],990 nM
same,IC50,[2],1150 nM
same,IC50,[3],6350 nM
same,IC50,[4],1120 nM
same,IC50,[5],3460 nM
CCOC(=O)c1c(-c2cc(O)c3c(c2)C(=O)c2cccc(O)c2C3=O)nn(-c2ccccc2C)c1C(=O)OCC,IC50,[1],7560 nM
same,IC50,[2],1350 nM
same,IC50,[3],1130 nM
same,IC50,[4],2470 nM
same,IC50,[5],1570 nM
COc1cccc2c1C(=O)c1c(O)c3c(c(O)c1C2=O)C[C@@](O)(C(=O)CO)C[C@@H]3O[C@H]1C[C@H](N)[C@H](O)[C@H](C)O1 [DOXORUBICIN],IC50,[1],2560 nM
same,IC50,[2],2350 nM
same,IC50,[4],1650 nM
same,IC50,[5],3280 nM
COC(=O)c1c(-c2cc(O)c3c(c2)C(=O)c2cccc(O)c2C3=O)nn(-c2ccc(C(C)C)cc2)c1C(=O)OC,IC50,[1],1660 nM
same,Activity,[6],Active
same,Activity,[7],0.62%
same,Activity,[8],10.87%
same,Activity,[9],25.8%
same,Activity,[10],38.08%
same,Activity,[11],74.2%
same,Activity,[12],0.05%
same,Activity,[13],20.55%
same,Activity,[14],Active
same,Activity,[15],Active
same,Activity,[16],22.19%
same,IC50,[2],3990 nM
same,Activity,[17],35.34%
same,IC50,[3],2680 nM
same,Activity,[18],50.45%
same,Activity,[19],61.45%
same,Activity,[20],77.2%
same,Activity,[21],34.14%
same,Activity,[22],0%
same,Activity,[23],Active
same,Activity,[24],Active
same,Activity,[25],17.43%
same,IC50,[4],21200 nM
same,Activity,[26],5.66%
same,Activity,[27],Active
same,Activity,[28],65.81%
same,IC50,[5],6060 nM
same,Activity,[29],14.24%
CCOC(=O)c1c(-c2cc(O)c3c(c2)C(=O)c2cccc(O)c2C3=O)nn(-c2ccc(C)c(C)c2)c1C(=O)OCC,IC50,[1],900 nM
same,IC50,[2],1000 nM
same,IC50,[3],1040 nM
same,IC50,[4],1030 nM
same,IC50,[5],1850 nM
CCOC(=O)c1c(-c2cc(O)c3c(c2)C(=O)c2cccc(O)c2C3=O)nn(-c2cccc(F)c2)c1C(=O)OCC,IC50,[1],1850 nM
same,IC50,[2],2600 nM
same,IC50,[3],7260 nM
same,IC50,[4],1930 nM
same,IC50,[5],5400 nM
COC(=O)c1c(-c2cc(O)c3c(c2)C(=O)c2cccc(O)c2C3=O)nn(-c2ccccc2)c1C(=O)OC,IC50,[1],6780 nM
same,IC50,[2],3410 nM
same,IC50,[3],9960 nM
same,IC50,[4],8860 nM
same,IC50,[5],5610 nM
